Laboratory results reported in PMC11062432 (The Plant Cell, 2023).
Bridge positions count the residues as written; N and C are the ends. Ends that are not written are not given here.

Assays:
root growth = conditions: overexpression or application of the peptide; ref Matos et al. 2008; Li et al. 2022; cited from earlier work
[1] = tested on: plasma membrane H^+-ATPase2; conditions: roots; ref Haruta et al. 2014; cited from earlier work
ANX1 = assay: Pull-down assay, ANX1 ectodomain; format: binding, Arabidopsis thaliana; conditions: Flag-tagged ectodomain, His-tagged ZmRALFs
Summary of the method: (§1)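 FLAG-tagged Arabidopsis receptor ectodomains (from earlier work) were mixed with maize RALF mature peptides. The peptides were TrxA-His fusions expressed in E. coli BL21 (1 mm IPTG, 30 °C, 3–4 h), Ni-NTA-purified and desalted. The mix sat in 20 mm Tris pH 7.5, 1% CA630, rotating at 4 °C for 2 h. Ni-NTA beads were then added for 2 h more, followed by 5 washes. Read-out: SDS-PAGE and Western blot, anti-His and anti-FLAG.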

ANX2 = assay: Pull-down assay, ANX2 ectodomain; format: binding, Arabidopsis thaliana; conditions: Flag-tagged ectodomain, His-tagged ZmRALFs
Summary of the method: as §1

BUPS1 = assay: Pull-down assay, BUPS1 ectodomain; format: binding, Arabidopsis thaliana; conditions: Flag-tagged ectodomain, His-tagged ZmRALFs
Summary of the method: as §1

BUPS2 = assay: Pull-down assay, BUPS2 ectodomain; format: binding, Arabidopsis thaliana; conditions: Flag-tagged ectodomain, His-tagged ZmRALFs
Summary of the method: as §1

CrRLK1Ls = assay: Interaction of RALFs with CrRLK1Ls, overall; format: binding; conditions: discussion summary
ZmLLG1 = assay: Pull-down assay, ZmLLG1; format: binding, Zea mays; conditions: MBP-tagged LLG, His-tagged RALFs
Summary of the method: (§2)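 MBP-tagged maize partners were expressed in E. coli BL21 (0.1–0.5 mm IPTG, 30 °C, 3–4 h), amylose-purified, eluted with maltose and desalted. Partners: LLGs without signal peptide, PEX2 N-terminal LRR domain, PEX4. Each was incubated with His-tagged maize RALFs in 20 mm Tris pH 7.5, 1% CA630 at 4 °C for 2 h, then Ni-NTA pull-down for 2 h and 5 washes. Read-out: SDS-PAGE and Western blot, anti-His and anti-MBP.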

ZmLLG2 = assay: Pull-down assay, ZmLLG2; format: binding, Zea mays; conditions: MBP-tagged LLG, His-tagged RALFs
Summary of the method: as §2

ZmPEX2 = assay: Pull-down assay, LRR domain of ZmPEX2; format: binding, Zea mays; conditions: MBP-tagged N-terminal LRR domain of ZmPEX2, ZmRALFs
Summary of the method: as §2

ZmPEX4 = assay: Pull-down assay, full-length ZmPEX4; format: binding, Zea mays; conditions: MBP-tagged full-length ZmPEX4, ZmRALFs
Summary of the method: as §2

[2] = target: 6xHis-ZmRALF3 (predicted mature peptide, pET53-DEST, refolded) (maize (Zea mays)); assay: MST
[3] = target: 6xHis-ZmRALF1 (predicted mature peptide, pET53-DEST, refolded) (maize (Zea mays)); assay: MST
[4] = target: 6xHis-ZmRALF2 (predicted mature peptide, pET53-DEST, refolded) (maize (Zea mays)); assay: MST

For “AtRALF1: Clade IA Arabidopsis RALF (ATTKYISYQSLKRNSVPCSRRGASYYNCQNGAQANPYSRGCSKIARCRS; not fully specified; ends and bridges not checked; UniProt Q9SRY3 72-120, looked up)”, the “effect on root growth” value (root growth) is listed as “inhibited rapid root growth” and the “effect on H^+-ATPase2 via FER” value [1] is listed as “inhibition of plasma membrane H^+-ATPase2 explaining extracellular alkalinization”.
For “MARLALVAAVVLCLLLATGPQGAISAEGMVSFDNLISCKVLGNCDKNLGPEASRPGKPANDYTRGCNPITGCRG (disulfide (positions not given here)) [ZmRALF1]”, the interaction in pull-down (ANX1) was “did not interact with Arabidopsis CrRLK1Ls”, the interaction in pull-down (ANX2) was “did not interact with Arabidopsis CrRLK1Ls” and the interaction in pull-down (BUPS1) was “did not interact with Arabidopsis CrRLK1Ls”. For the same substance, the interaction in pull-down (BUPS2) was “very weak interaction” and the “interaction with CrRLK1Ls in words” value (CrRLK1Ls) was “very low (almost unspecific) binding”.
For “MARLGAGAVLALLVAVAAVAAFLAVPASAKSGELSAMGLLAAKGGSGAGPQKCSGAVGECDVDEAEELGLSGGGLGSDDAVRRTLAQRKPTNRYISYAALRADQVPCNKRGRSYYSNCEAQKAANPYRRGCSAITRCARNMN (disulfide (positions not given here)) [ZmRALF2]”, the interaction in pull-down (ANX1) was “interacted more strongly with ANX1/2 and BUPS1/2 compared with ZmRALF3”, the interaction in pull-down (ANX2) was “interacted more strongly with ANX1/2 and BUPS1/2 compared with ZmRALF3” and the interaction in pull-down (BUPS1) was “interacted more strongly with ANX1/2 and BUPS1/2 compared with ZmRALF3”. The interaction in pull-down (BUPS2) was “interacted more strongly with ANX1/2 and BUPS1/2 compared with ZmRALF3”, the interaction in pull-down (ZmLLG1) was “interacted with ZmLLG1/2” and the interaction in pull-down (ZmLLG2) was “interacted with ZmLLG1/2”. The interaction in pull-down (ZmPEX2) was “interacted with both ZmPEX proteins” and the interaction in pull-down (ZmPEX4) was “interacted with both ZmPEX proteins”.
For “MARLGAGAVLTLLLAVAAAAAFLAVPASAKVGDLSAVEFVAARGSSIPGQRSSKCSGAVGECGVDEEEELGLSGGGGIGAGDALRRTLAQRKPTNRYISYAALRADQVPCNKRGRSYYTNCAAQTAANPYRRGCSAITRCARSMN (disulfide (positions not given here)) [ZmRALF3]”, the interaction in pull-down (ZmLLG1) was “interacted with ZmLLG1/2”, the interaction in pull-down (ZmLLG2) was “interacted with ZmLLG1/2” and the interaction in pull-down (ZmPEX2) was “interacted with both ZmPEX proteins”. For the same substance, the interaction in pull-down (ZmPEX4) was “interacted with both ZmPEX proteins”.
With “MBP-tagged ectodomain of ZmFERL1 (domain or fragment)” the Kd [2] was 1730 nM.
In the case of “MGEAKLNNVTVLLVALLLLSSGVQDAAAMPGTLNYDAIVADEPNGKNKDLYRPVANANKYTRGCEPIERCRGAR (disulfide 64-70 (inferred)) [ZmRALF5]”, the interaction in pull-down (ANX1) is reported as “did not interact with Arabidopsis CrRLK1Ls”, the interaction in pull-down (ANX2) is reported as “did not interact with Arabidopsis CrRLK1Ls” and the interaction in pull-down (BUPS1) is reported as “did not interact with Arabidopsis CrRLK1Ls”.
“ZmFERL7 ectodomain as used in MST (tag not told: MBP or GST construct) (domain or fragment)” gave a Kd [3] of 3530 nM and a Kd [4] of 615 nM.
In the case of “ZmFERL9 ectodomain as used in MST (tag not told: MBP or GST construct) (domain or fragment)”, the Kd [3] is reported as 1900 nM and the Kd [4] is reported as 545 nM.
